High-throughput results: PubChem, several laboratories
Only some compounds are listed: those with a hit (about 1.5% of all), similar ones and a draw of the others.
TbHK1 inh – blocks Trypanosoma brucei hexokinase 1 activity. inhibition, % at 10 µM. actives 0.11% (n = 220,000). recombinant TbHK1, G6PDH-coupled NADH A340;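 active = inhibition of 50% or more in the single-dose primary screen; inactive = inhibition below 50%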
Rad51 HR inh – blocks human Rad51 in homologous recombination | AID 1385 | actives 0.085% (n = 200,000) | Q06609 | inhibition, % at 10 µM | hRad51 DNA strand exchange, fluorescence dequenching;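 active = inhibition above 40% at the single screening dose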;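 also: 0% = DMSO control wells and 100% = blanks with heterologous ssDNA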
Target sequence (Q06609 whole entry, looked up): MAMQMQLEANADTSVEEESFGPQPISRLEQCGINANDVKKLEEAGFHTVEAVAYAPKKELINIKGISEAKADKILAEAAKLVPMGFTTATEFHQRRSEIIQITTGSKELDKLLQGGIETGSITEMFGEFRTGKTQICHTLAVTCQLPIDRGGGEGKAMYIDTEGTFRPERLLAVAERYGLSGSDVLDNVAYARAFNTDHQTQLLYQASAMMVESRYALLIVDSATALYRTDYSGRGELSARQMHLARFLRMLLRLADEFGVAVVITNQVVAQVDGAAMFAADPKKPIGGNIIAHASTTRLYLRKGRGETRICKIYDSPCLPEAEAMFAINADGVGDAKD
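material = hRad51 filaments on single-stranded DNA | timing = filaments 15 min 37 °C, then compound 30 min | signal = FRET fluorescence dequenching, excitation 485 nm, emission 520 nm | benchmarks = control wells and blank wells on each plate | evaluation = percent inhibition relative to plate controls and blanks | compound = 10 µM final, single point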
MT stabilizer – microtubule stabilization, imaging screen; % tubulin-high responders, % at 10 µM; actives 0.83% (n = 200,000); HeLa tubulin immunostaining HCS, 24 h; share of cells brighter than vehicle mean+2SD;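 active = plate Z-score above 3 for both tubulin-high and condensed-nucleus cell shares, with cell loss under 80%, at 10 µM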;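 also: anti alpha tubulin signal scored within the nucleus-defined area of each cell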
b-catenin transl – beta-catenin nuclear translocation modulation | HeLa beta-catenin nuclear translocation, immunofluorescence imaging | actives 0.3% (n = 190,000) | nuclear translocation activity, % at 5 µM;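 active = nuclear translocation activity above 50% at 5 µM, with a well cell count of 50 or more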;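 also: per-cell ratio of nuclear to cytoplasmic median beta-catenin stain intensity; plate controls were DMSO negative control for no effect and GSK-3 inhibitor IX positive control for full effect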
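assay system = human HeLa cells, endogenous beta-catenin | times = compound treatment 24 h, 37°C, 5% CO2 | detection = Anti-beta-catenin immunofluorescence on PFA-fixed, Triton-permeabilized cells, DAPI nuclei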
Dynein cargo inh – blocks dynein driven cargo transport along microtubules. 3617.4 mouse cells, GR-EGFP nuclear translocation imaging; test concentration mostly 20 µM; stimulated with dexamethasone, 1 µM; active compounds read low. z-score, hits read low. actives 0.47% (n = 220,000);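 active = plate z-score of nuclear minus cytoplasmic receptor signal below a set negative limit, without overly bright fluorescence or cell loss, cut at about -3.5 in these data, passing the limit was not always enough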;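 also: z-score of nuclear minus cytoplasmic ring GR-EGFP intensity difference per well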
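Also added: dexamethasone, 1.0 µM final. Medium: tet-free, stripped-serum medium. Detection: fixed, Hoechst-stained cells imaged at 10x for EGFP. Read-out: nuclear-to-cytoplasmic GR-EGFP distribution per well. Times: induction 48 h, compound 1 h, agonist 30 min.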
* marks the source's active call; other numbers are inactive results; i = inactive; . = not tested or not shown.

SMILES	TbHK1 inh	Rad51 HR inh	MT stabilizer	b-catenin transl	Dynein cargo inh
CNc1ccc(Br)cc(C(=O)/C=C/c2cccc(Cl)c2Cl)c1=O	0.6	-99.0	9.9*	1.4	-4.05
CCCCN(C)C(=O)c1sc2ncn(CC)c(=O)c2c1C	-7.1	8.9	2.2	-5.9	-0.541
COc1cc(S(=O)(=O)Nc2cccc(C)c2)ccc1N=Cc1c(C)[nH]n(-c2ccccc2)c1=O	13.7	.	18.3*	-2.4	0.276
CNC(=O)/C=C/c1cccc(C(F)(F)F)c1	-3.8	.	2.9	-0.1	-0.00802
Cc1ccc(S(=O)(=O)Nc2ccc3c4c(cccc24)CC3)c(C)c1	1.3	1.3	41.7*	.	-0.766
CC1(C)Cc2c(C#N)c(NCC3CCCO3)nc(-c3ccco3)c2CO1 (stereo unspecified)	-1.1	-7.6	2.0	0.3	-1.53
CCC1(C)OCC(Cn2c3ccccc3c3ccccc32)O1 (stereo unspecified)	-2.2	-1.2	5.1	63.0*	-0.869
CCN(CC)c1ccc2cc(-c3nnc(-c4ccccc4)o3)c(=O)oc2c1	5.0	i	3.4	-1.5	-4.52*
O=C(/C=C/c1ccco1)Nc1ccccn1	-33.1	.	17.5	45.2	0.462
CSc1nc(C)cc(OCC(=O)N/N=C/c2ccccc2O)n1	-5.5	14.7	16.6*	94.1*	2.98
COc1ccc(NS(=O)(=O)c2ccc(O)c(NC(=O)c3ccc(S(=O)(=O)N4CCCCCC4)cc3)c2)cc1	19.5	1.8	1.4	1.3	0.245
CC(C)CN1C(=O)c2ccc(C(=O)Nc3c[nH]c(=O)[nH]c3=O)cc2C1=O	-6.8	8.5	1.4	2.2	-0.676
COc1cccc(N2CCN(c3ncnc4c3[nH]c3ccc(F)cc34)CC2C)c1 (stereo unspecified)	-5.1	3.1	25.8*	0.2	-1.9
Cc1cc(NC(=O)CSc2ccc(-c3ccccc3)nn2)no1	2.5	4.9	3.0	0.2	0.327
CCOC(=O)N/N=C/c1ccc(N(CC)CC)cc1O	-48.9	.	16.5*	32.2	-0.852
N#CC1=C(N)C(C#N)(C#N)[C@H](c2cccnc2)[C@H]2CN(C(=O)OCc3ccccc3)CC=C12	-0.2	.	3.4	-2.2	-0.278
CC(C)Cc1cc(C(=O)NCCN2CCOCC2)no1	2.6	-14.4	2.8	0.4	-0.133
Cc1ccc(-n2nc3ccc(NC(=S)NC(=O)/C=C/c4ccco4)cc3n2)cc1	-36.3	.	2.1	1.6	0.422
COc1cc2c(cc1OC)CN(C(=O)c1cc3ccccc3oc1=O)CC2	25.5	-8.0	19.2*	0.6	0.307
CCN(C)c1ccc(/C=N\n2nnnc2N)cc1	-14.9	0.3	24.7*	.	-0.932
CC(=O)NC1=NN(C(C)=O)C(C)(c2cccs2)S1 (stereo unspecified)	4.5	8.5	39.3*	1.6	-0.828
CCOc1ccc(NCc2nnc(SCC(=O)Nc3cc(C)on3)n2-c2ccc(OC)cc2)cc1	2.7	-11.0	2.2	-1.8	0.979
COc1ccc(NS(=O)(=O)c2cccc(NC(=O)c3ccc(S(=O)(=O)N4CCCCCC4)cc3)c2)cc1	18.8	-4.0	18.2*	0.2	-0.453
Cc1ccc(C)c(C(=O)Nc2cc(C)nn2-c2nc(C)cc(C)n2)c1	-1.5	-1.2	12.9*	-1.1	0.361
COc1ccccc1/C=C/C(=O)c1cc(Br)ccc1OC(=O)c1ccco1	-7.1	.	2.5	.	-5.32*
SMILES	TbHK1 inh	Rad51 HR inh	MT stabilizer	b-catenin transl	Dynein cargo inh
COc1ccc(/C=N/NC(=O)c2ccc3ccccc3c2)cc1OS(=O)(=O)c1ccc(NC(C)=O)cc1	-22.6	-1.4	4.5	108.9*	0.341
Cc1cccc(N2CCN(C(=S)c3ccc(-c4ccccc4[N+](=O)[O-])o3)CC2)c1	23.3	-3.0	23.2*	0.8	-0.748
NC(=S)NNC(=O)c1cccc(Br)c1	-1.8	-6.2	1.8	-0.2	-0.639
COc1ccccc1C(=O)N1c2ccccc2Sc2ccccc21	-5.4	3.0	10.9*	14.4	0.318
O=C(/C=C/c1ccc(N2CCC(c3ccccc3)=N2)cc1)c1ccccc1	-5.1	i	3.4	.	-5.73*
COc1ccc(/C(C)=N\NC(=O)c2ccc3c(c2)OCO3)cc1OC	-10.3	10.4	4.0	-1.7	-0.105
